The list is not random: actives were taken first. Their share in the collection is about 2.3%.
Dynein cargo inh – inhibitors of GR-EGFP nuclear translocation, primary screen, dynein cargo transport inhibitor project, imaging, high-content, 3617.4 mouse cells. test concentration mostly 20 µM; stimulated with dexamethasone, 1 µM; hits give low values. 0.47% of 220,000 active. z-score, hits read low. AID 1381, 2008;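 active means plate z-score of nuclear minus cytoplasmic receptor signal below a set negative limit, without overly bright fluorescence or cell loss, cut at about -3.5 in these data, passing the limit was not always enough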;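 further: z-score of nuclear minus cytoplasmic ring GR-EGFP intensity difference per well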
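medium = tetracycline-free induction medium containing charcoal-stripped FBS | probe or stimulus = dexamethasone, 1.0 µM final | timing = 48 h induction, then 1 h compound, then 30 min agonist, 37 °C | detection = automated 10x imaging of fixed Hoechst-stained cells | read-out basis = nuclear versus cytoplasmic GR-EGFP signal, averaged per well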
b-catenin transl – modulators of beta-catenin nuclear translocation, primary screen, imaging, HeLa cells, immunofluorescence, high-content | nuclear translocation activity, % at 5 µM | 0.3% of 190,000 active;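 active means nuclear translocation activity above 50% at 5 µM, with a well cell count of 50 or more; inconclusive means wells under 50 cells across six images, flagged as toxic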;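 further: per-cell ratio of nuclear to cytoplasmic median beta-catenin stain intensity; plate controls were DMSO negative control for no effect and GSK-3 inhibitor IX positive control for full effect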
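Read-out: Nuclear/cytoplasmic beta-catenin signal ratio, % activation | Assay system: Human HeLa cell line | Times: 24 h compound exposure at 37°C, 5% CO2 | Signal: Fluorescence imaging of beta-catenin antibody stain plus DAPI | Dosing: 5 µM primary, 0.02–20 µM confirmation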
Autophagy HCS – autophagy modulators in MEF cells, primary screen, imaging, high-content, MEF GFP-LC3 | MEF GFP-LC3 puncta imaging; test concentration mostly 10 µM | calls only at 10 µM (by protocol) | 0.98% of 190,000 active | AID 463193, 2010;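 active means percentage of spot-positive cells more than 3 SD above its plate mean, without a fluorescence outlier flag or 80% toxicity; inconclusive means no clear call, values can overlap the other calls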;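 further: spot-positive cell cutoff set from DMSO-treated cells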
MT stabilize HCS – microtubule stabilizers in HeLa cells, primary screen, imaging, high-content imaging. HeLa tubulin immunostaining HCS, 24 h; share of cells brighter than vehicle mean+2SD. % tubulin-high responders, % at 10 µM. 0.83% of 200,000 active;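 active means plate Z-score above 3 for both tubulin-high and condensed-nucleus cell shares, with cell loss under 80%, at 10 µM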;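 further: anti alpha tubulin signal scored within the nucleus-defined area of each cell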
Ins promoter up – insulin promoter activators in MIN6 cells, imaging, high-content screening, mouse beta cells | MIN6 insulin promoter-GFP reporter; hits give high values | z-score at 5 µM | 0.3% of 190,000 active | AID 1625, 2009;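 active means z-score above 3 at 5 µM with at least 500 cells counted in the well; inconclusive means wells under 500 cells, flagged as cytotoxic or low count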
Dynein inh conf – dynein cargo transport inhibitors, GR-EGFP translocation, confirmation, imaging, high-content imaging, GR-EGFP cells. calls only at 20 µM. shares compounds with Dynein cargo inh. 69% of 1,000 active. 3617.4 GR-EGFP nuclear translocation imaging, dexamethasone-induced;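 active means inhibition of receptor movement into the nucleus at or above a set limit in both runs, with normal cell brightness and cell count; inconclusive means limit reached in only one run, brightness and count normal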;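 further: dexamethasone at 1 µM final in well for 30 min; nuclear minus cytoplasmic GR-EGFP mean intensity difference in channel 2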
* hit, by the source's call.

How did CCN1CC=C2C(C#N)=C(N)C(C#N)(C#N)C(CCc3ccccc3)C2C1 (centres undefined) do in these assays?
Dynein cargo inh: -7.5; b-catenin transl: -7; Autophagy HCS: active; MT stabilize HCS: 6; Dynein inh conf: inactive

How did O=c1[nH]c(CN2CCN(S(=O)(=O)c3cccs3)CC2)nc2c(Br)cc(Br)cc12 do in these assays?
Dynein cargo inh: 0.28; b-catenin transl: 0; Autophagy HCS: inactive; MT stabilize HCS: 5; Ins promoter up: -0.65

How did CC(=O)Nc1sc(/C(C#N)=C\c2cccc(Cl)c2)nc1-c1ccc(C)cc1 do in these assays?
Dynein cargo inh: -5.9; b-catenin transl: 1; Autophagy HCS: inconclusive; MT stabilize HCS: 6; Dynein inh conf: inactive

What do the screens show for `CCC(=O)Nc1cccc(C(=O)/C=C/c2ccc(F)cc2)c1`?
Dynein cargo inh: -4.8*; b-catenin transl: -1; Autophagy HCS: inactive; MT stabilize HCS: 5; Ins promoter up: -1.3; Dynein inh conf: active

How did COc1ccc(NC2=NC(=S)N(c3ccccc3C)C23CCCCC3)cc1 do in these assays?
Dynein cargo inh: -1.1; b-catenin transl: 2; Autophagy HCS: inactive; MT stabilize HCS: 2; Ins promoter up: -0.17

What do the screens show for `O=C(Nc1cccnc1)c1cc(-c2ccccc2)on1`?
Dynein cargo inh: -0.61; b-catenin transl: -2; Autophagy HCS: inactive; MT stabilize HCS: 3; Ins promoter up: 0.7

What do the screens show for `CCCNC(=O)NC(=O)CSc1nncs1`?
Dynein cargo inh: 0.46; b-catenin transl: -2; Autophagy HCS: inactive; MT stabilize HCS: 3; Ins promoter up: -0.06

What do the screens show for `Cc1cccc(NCC(=O)N/N=C\c2c[nH]c3ccccc23)c1`?
Dynein cargo inh: 0.32; b-catenin transl: 24; Autophagy HCS: inactive; MT stabilize HCS: 4

How did Nc1ccc(N2CCCCCC2)cc1 do in these assays?
Dynein cargo inh: -4.3*; b-catenin transl: 0; Autophagy HCS: inactive; MT stabilize HCS: 5; Ins promoter up: -0.85; Dynein inh conf: inconclusive

What do the screens show for `CCCCn1c(CCC)nc([N+](=O)[O-])c1Sc1ccc(Cl)cn1`?
Dynein cargo inh: -3.6*; Autophagy HCS: inactive; MT stabilize HCS: 5; Dynein inh conf: active

What do the screens show for `COCCN(C(=O)CCl)C(C(=O)NC1CCCCC1)c1ccccc1C` (centres undefined)?
Dynein cargo inh: -4.4*; b-catenin transl: 2; Autophagy HCS: inactive; MT stabilize HCS: 8; Dynein inh conf: active

How did CCOC(=O)C(=Cc1ccc(-n2ccnc2)cc1)C(=O)OCC do in these assays?
Dynein cargo inh: -5.6*; b-catenin transl: -1; Autophagy HCS: inactive; MT stabilize HCS: 12; Ins promoter up: -0.19; Dynein inh conf: active

What do the screens show for `CSc1nnc(C)c(/C=C/Nc2ccc(C)cc2)n1`?
Dynein cargo inh: -8.3; b-catenin transl: 3; Autophagy HCS: inactive; MT stabilize HCS: 2; Ins promoter up: 1.3; Dynein inh conf: active

What do the screens show for `CCOc1ccc(NC(=O)c2ccc(CC)s2)c([N+](=O)[O-])c1`?
Dynein cargo inh: -0.16; b-catenin transl: 0; Autophagy HCS: inactive; MT stabilize HCS: 2; Ins promoter up: -0.11

Results for O=C(CC1Sc2ncnn2C1=O)Nc1ccc(Br)cc1 (centres undefined) ?
Dynein cargo inh: -3.6*; b-catenin transl: -2; Autophagy HCS: inactive; MT stabilize HCS: 2; Ins promoter up: -0.04; Dynein inh conf: inactive

Results for Brc1ccc(-c2csc(-c3c[nH]c4ccccc34)n2)cc1 ?
Dynein cargo inh: -0.48; b-catenin transl: 1; Autophagy HCS: inactive; MT stabilize HCS: 3; Ins promoter up: -0.3

How did O=C(CCl)N1N=C(c2ccco2)CC1c1cccs1 (centres undefined) do in these assays?
Dynein cargo inh: -4.3*; b-catenin transl: 3; Autophagy HCS: inactive; MT stabilize HCS: 9; Ins promoter up: -1.2; Dynein inh conf: active

Results for CCCC(=O)OCCNc1cc(SCCC(=O)OC)c2nonc2c1[N+](=O)[O-] ?
Dynein cargo inh: -4.5*; b-catenin transl: -1; Autophagy HCS: inactive; MT stabilize HCS: 4; Ins promoter up: 0.6; Dynein inh conf: active

How did CCOC(=O)c1c(-c2ccc(C)cc2)csc1NC(=O)/C(C#N)=C/c1ccc(O)c(OC)c1 do in these assays?
Dynein cargo inh: -10; b-catenin transl: 0; Autophagy HCS: active; MT stabilize HCS: 3; Dynein inh conf: inactive

How did c1ccc(CCN=C2CCCc3c2[nH]c2ccccc32)cc1 do in these assays?
Dynein cargo inh: 1.5; b-catenin transl: 3; Ins promoter up: 0.18

Results for O=C(Oc1ccccc1)c1cccc(COC(=O)c2cnccn2)c1 ?
Dynein cargo inh: -4.1; Autophagy HCS: inactive; MT stabilize HCS: 3; Dynein inh conf: inactive

Results for O=c1[nH]c(=O)n(C2CCCCCC2)c(O)c1C=NCc1ccc(F)cc1 ?
Dynein cargo inh: 0.78; Autophagy HCS: inactive; MT stabilize HCS: 5; Ins promoter up: -0.89

How did Cc1ccc(NC(=O)C2CC(Cl)=CCC2C(=O)O)c([N+](=O)[O-])c1 (centres undefined) do in these assays?
Dynein cargo inh: 0.41; b-catenin transl: 1; Autophagy HCS: inactive; MT stabilize HCS: 3; Ins promoter up: -0.17

Results for O=[N+]([O-])/C=C/c1cn(Cc2ccccc2)c2ccccc12 ?
Dynein cargo inh: -4.6*; b-catenin transl: -2; Autophagy HCS: inactive; MT stabilize HCS: 3; Ins promoter up: 0.81; Dynein inh conf: inconclusive

How did COc1ccc(N2C(=O)CC(Sc3ncn[nH]3)C2=O)c(OC)c1 (centres undefined) do in these assays?
Dynein cargo inh: -4*; b-catenin transl: -2; Autophagy HCS: inactive; MT stabilize HCS: 2; Ins promoter up: 0; Dynein inh conf: active

How did COc1ccccc1NS(=O)(=O)c1cc([N+](=O)[O-])ccc1N/N=C/c1c(C)[nH]c2ccccc12 do in these assays?
Dynein cargo inh: -4.9; b-catenin transl: -1; Autophagy HCS: inactive; MT stabilize HCS: 1; Dynein inh conf: inactive

How did CCCCc1cc(O)c(CCCC)c(O)c1 do in these assays?
Dynein cargo inh: -3.9*; b-catenin transl: -2; Autophagy HCS: inactive; MT stabilize HCS: 4; Ins promoter up: -0.07; Dynein inh conf: active

What do the screens show for `COc1ccc(CC(NC(C)=O)C(=O)NC2CCN(C(=O)c3ccc([N+](=O)[O-])cc3)CC2)cc1OC` (centres undefined)?
Dynein cargo inh: -0.44; b-catenin transl: -1; Ins promoter up: 0.26

What do the screens show for `O=C1N/C(=C/c2ccc(N3CCOCC3)o2)C(=O)N1c1cccc(Cl)c1`?
Dynein cargo inh: -4.1; b-catenin transl: 0; Autophagy HCS: inactive; MT stabilize HCS: 3; Ins promoter up: 0.4; Dynein inh conf: inactive
